This note sets out measurements from ChEMBL document CHEMBL4020823, “Highly Selective, Potent, and Oral mTOR Inhibitor for Treatment of Cancer as Autophagy Inducer” (J Med Chem, 2018).

Data set [1] concerns MCF7. As to the kind of experiment: Induction of autophagy in human MCF7 cells assessed as increase in LC3-2 level at 0.25 to 0.5 uM after 48 hrs by Western blot analysis. In kind it is functional, cell-based. A digest of the protocol: (§1)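 Cells were treated for 48 h (2 days) with varying concentrations. Whole-cell lysates were immunoblotted for LC3B-II with β-actin as the internal control. Membranes were blocked in 5% skim milk, incubated with primary antibody overnight at 4 °C, then with peroxidase-conjugated secondary, and developed by ECL.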
In general terms: In western blotting, separated proteins are transferred to a membrane and probed.

Data set [2] concerns HeLa. As to the kind of experiment: Inhibition of mTORC2 in human HeLa cells assessed as reduction in AKT phosphorylation at Ser473 residues at 0.5 to 1 uM by Western blot analysis. In kind it is cell-based. The method, boiled down:
(§2)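 Cells treated with the indicated concentrations, then whole-cell lysates immunoblotted. mTORC1 activity read as S6 and 4E-BP1 phosphorylation; mTORC2 activity read as AKT Ser473 phosphorylation. Blocking in 5% skim milk, primary antibodies at 4 °C overnight, peroxidase-conjugated secondary, ECL detection.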

Data set [3] is described as follows: MRT (0 to infinity) in Sprague-Dawley rat at 20 mg/kg, iv administered as single dose by HPLC analysis. Type of data set: ADME, organism-based. To be noted: in vivo. The method, boiled down:
(§3)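 Rats fasted overnight, then given a single 20 mg/kg dose either iv or po. Blood collected and centrifuged immediately to obtain plasma. Plasma drug levels measured by HPLC, and pharmacokinetic parameters derived from both routes.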

The subject of data set [4] is T47D. As to the kind of experiment: Antitumor activity against human T47D cells xenografted in BALB/c nude mouse assessed as tumor weight at 60 mg/kg, po administered via gavage after 3 weeks (reference value: 1.23 g). Type of data set: functional. On the technique in general: Xenograft models place foreign cells or tissue in a host animal.
A short description of data set [5]: Volume of distribution at steady state in Sprague-Dawley rat at 20 mg/kg, iv administered as single dose by HPLC analysis. To be noted: in vivo, read-out: Vdss. In kind it is ADME, organism-based. The method, boiled down:
as §3

Data set [6] is filed under the species Homo sapiens. Briefly: Inhibition of mTORC1 in human MCF7 cells assessed as reduction in S6 phosphorylation at Ser 240/244 residues at 0.25 to 0.5 uM by Western blot analysis. Type of data set: cell-based. A digest of the protocol: as §2
Data set [7] deals with Mus musculus. Briefly: Down regulation of S6 phosphorylation at Ser240/244 residues in human T47D cells xenografted in BALB/c nude mouse administered via oral gavage after 3 weeks by hematoxylin and eosine staining based light microscopic assay. In kind it is functional, cell-based. A digest of the protocol:
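Tumours from the oral 3-week T-47D xenograft study were formalin-fixed, paraffin-embedded and cut into 5 μm sections. Sections were deparaffinized, rehydrated and incubated overnight at 4 °C with phospho-specific primary antibody at 1:100. Biotin secondary was applied for 1 h at room temperature, then ABC-peroxidase/DAB with hematoxylin counterstain. Sections were viewed by light microscopy.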

For data set [8], the species on record is Homo sapiens. As to the kind of experiment: Inhibition of mTORC1 in human SiHa cells assessed as reduction in 4E-BP1 phosphorylation at Thr37/46 residues at 0.25 to 0.5 uM by Western blot analysis. Type of data set: cell-based. The method, boiled down: as §2
Data set [9] deals with T47D. As to the kind of experiment: Induction of autophagy in human T47D cells assessed as increase in LC3-2 puncta level at 0.25 to 0.5 uM after 48 hrs by immunofluorescence staining based microscopic analysis. In kind it is functional, cell-based. A digest of the protocol:
(§4)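 Cells seeded on glass coverslips in complete 1640 or DMEM and incubated with inhibitors at different concentrations for 48 h. Fixed in 4% paraformaldehyde, permeabilized with 0.15% Triton X-100, blocked in 4% BSA/PBS for 1 h at room temperature. Anti-LC3B (1:200) overnight, then FITC-conjugated secondary, DAPI nuclear stain. LC3B-II puncta viewed by fluorescence microscopy.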

Data set [10] concerns MCF7. As to the kind of experiment: Induction of autophagy in human MCF7 cells assessed as increase in LC3-2 puncta level after 48 hrs by immunofluorescence staining based microscopic analysis. Type of data set: functional, cell-based.
Data set [11] concerns HeLa. As to the kind of experiment: Induction of autophagy in human HeLa cells assessed as increase in LC3-2 level at 1 to 2 uM after 48 hrs by Western blot analysis. In kind it is functional, cell-based. The method, boiled down:
as §1

The nature of data set [12]: AUC (0 to infinity) in Sprague-Dawley rat at 20 mg/kg, iv administered as single dose by HPLC analysis. In kind it is ADME, organism-based. To be noted: in vivo. Also on record: dose 20 mg/kg, time infinity, route intravenous. A digest of the protocol: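 Rats fasted overnight, then given one 20 mg/kg dose either iv or po. Blood was collected and centrifuged at once to obtain plasma. Plasma drug levels were measured by HPLC, and PK parameters were derived from the concentration-time data.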

Data set [13] relates to MDA-MB-231. As to the kind of experiment: Growth inhibition of human MDA-MB-231 cells after 72 hrs by CCK8 assay. Type of data set: functional, cell-based. To be noted: MDA-MB-231, 72 h. The method, boiled down: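 Cells were seeded at 2000–3000 per well and grown 24 h in serum-containing medium. They were then exposed to serially diluted compound for 72 h at 37 °C, 5% CO2. CCK8 reagent was added for 1–4 h and absorbance read at 450 nm. Inhibition = (AC − AS)/(AC − Ab) × 100%. IC50 is the average of at least three independent determinations.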
For orientation: Tetrazolium assays rely on reduction of a dye to a coloured formazan, in cell work by metabolically active cells.

For data set [14], the system named is PI3-kinase p110-alpha/p85-alpha (Homo sapiens), P27986+P42336 [E542K]. As to the kind of experiment: Inhibition of full length recombinant human p85alpha/PI3K p110alpha E542K mutant at 1 uM relative to control. A digest of the protocol:
(§5)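 Eurofins KinaseProfiler panel with compound at a single 1 μM concentration. ATP at the Km of each kinase. Result is % inhibition, mean of two independent experiments.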

The test system of data set [15] is MDA-MB-231. As to the kind of experiment: Induction of autophagy in human MDA-MB-231 cells assessed as increase in LC3-2 puncta level after 48 hrs by immunofluorescence staining based microscopic analysis. In kind it is functional, cell-based. A digest of the protocol: as §4
For data set [16], the system named is T47D. Briefly: Antitumor activity against human T47D cells xenografted in BALB/c nude mouse assessed as decrease in tumor growth administered via oral gavage after 3 weeks. In kind it is functional, cell-based.
The test system of data set [17] is MCF7. As to the kind of experiment: Cell cycle arrest in human MCF7 cells assessed as decrease in S-phase at 0.25 to 0.5 uM after 24 hrs by propidium iodide-staining based flow cytometric analysis. Type of data set: functional. The method, boiled down:
(§6)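 Cells were seeded at 5 × 10^5 cells/mL. At 24 h after plating they were treated with increasing concentrations for 24 h, washed in PBS, and fixed in ice-cold 70% ethanol for at least 24 h. They were stained with propidium iodide plus RNase A for 30 min at 37 °C and analysed by flow cytometry for phase distribution.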

Data set [18] is filed under the species Homo sapiens. Briefly: Inhibition of mTORC1 in human T47D cells assessed as reduction in S6 phosphorylation at Ser 240/244 residues at 0.25 to 0.5 uM by Western blot analysis. Type of data set: cell-based. The method, boiled down: as §2
The subject of another data set is SiHa. As to the kind of experiment: Cell cycle arrest in human SiHa cells assessed as accumulation at G0/G1 phase at 0.25 to 0.5 uM after 24 hrs by propidium iodide-staining based flow cytometric analysis. In kind it is functional. A digest of the protocol: as §6
The species entered for data set [19] is Mus musculus. Briefly: Inhibition of full length recombinant mouse PI3K p110alpha/p65alpha at 1 uM relative to control. A digest of the protocol:
as §5

Data set [20] concerns the target PI3K p110 beta/p85 alpha (Homo sapiens) (UniProt P27986+P42338). As to the kind of experiment: Inhibition of full length recombinant human PI3K p110beta/p85alpha at 1 uM relative to control. Type of data set: protein-complex assay. The method, boiled down: as §5
For data set [21], the system named is MDA-MB-231. As to the kind of experiment: Induction of autophagy in human MDA-MB-231 cells assessed as increase in LC3-2 level at 0.25 to 0.5 uM after 48 hrs by Western blot analysis. Type of data set: functional, cell-based. The method, boiled down:
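Cells treated with test agents at several concentrations for 2 days (48 h). LC3B-II detected by Western blot on lysates, with β-actin as internal control. Membranes blocked in 5% skim milk, primary antibodies at 4 °C overnight, peroxidase-conjugated anti-mouse or anti-rabbit IgG secondary, ECL detection.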

For data set [22], the system named is MDA-MB-231. As to the kind of experiment: Cell cycle arrest in human MDA-MB-231 cells assessed as accumulation at G0/G1 phase at 0.25 to 0.5 uM after 24 hrs by propidium iodide-staining based flow cytometric analysis. In kind it is functional. The method, boiled down: as §6

The source made the active and inactive calls. The calls are words filed in the database; no cut-off is given here.

PI3K p110 beta/p85 alpha (Homo sapiens), sequence (P27986 2-724 limits assumed): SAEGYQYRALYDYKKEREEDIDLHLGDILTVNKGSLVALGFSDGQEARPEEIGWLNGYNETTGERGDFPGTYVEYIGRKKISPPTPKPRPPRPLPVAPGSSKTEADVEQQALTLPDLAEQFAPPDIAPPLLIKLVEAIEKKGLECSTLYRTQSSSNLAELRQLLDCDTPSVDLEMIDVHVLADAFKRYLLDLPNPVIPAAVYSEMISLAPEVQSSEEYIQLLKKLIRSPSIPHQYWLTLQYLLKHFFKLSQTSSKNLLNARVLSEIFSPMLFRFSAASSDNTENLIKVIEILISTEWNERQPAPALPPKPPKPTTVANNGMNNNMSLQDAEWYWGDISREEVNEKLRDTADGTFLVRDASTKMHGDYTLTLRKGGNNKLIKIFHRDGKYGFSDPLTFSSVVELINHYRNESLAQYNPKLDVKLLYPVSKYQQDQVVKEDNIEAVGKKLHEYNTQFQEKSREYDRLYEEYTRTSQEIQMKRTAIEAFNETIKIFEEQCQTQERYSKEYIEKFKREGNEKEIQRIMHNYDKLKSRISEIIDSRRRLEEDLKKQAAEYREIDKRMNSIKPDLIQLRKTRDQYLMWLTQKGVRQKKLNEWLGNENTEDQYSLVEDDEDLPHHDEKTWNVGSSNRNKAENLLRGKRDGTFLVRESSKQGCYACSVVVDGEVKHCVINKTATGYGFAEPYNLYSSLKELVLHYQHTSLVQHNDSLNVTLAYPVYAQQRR
PI3K p110 beta/p85 alpha (Homo sapiens), sequence (P42338 whole entry partner): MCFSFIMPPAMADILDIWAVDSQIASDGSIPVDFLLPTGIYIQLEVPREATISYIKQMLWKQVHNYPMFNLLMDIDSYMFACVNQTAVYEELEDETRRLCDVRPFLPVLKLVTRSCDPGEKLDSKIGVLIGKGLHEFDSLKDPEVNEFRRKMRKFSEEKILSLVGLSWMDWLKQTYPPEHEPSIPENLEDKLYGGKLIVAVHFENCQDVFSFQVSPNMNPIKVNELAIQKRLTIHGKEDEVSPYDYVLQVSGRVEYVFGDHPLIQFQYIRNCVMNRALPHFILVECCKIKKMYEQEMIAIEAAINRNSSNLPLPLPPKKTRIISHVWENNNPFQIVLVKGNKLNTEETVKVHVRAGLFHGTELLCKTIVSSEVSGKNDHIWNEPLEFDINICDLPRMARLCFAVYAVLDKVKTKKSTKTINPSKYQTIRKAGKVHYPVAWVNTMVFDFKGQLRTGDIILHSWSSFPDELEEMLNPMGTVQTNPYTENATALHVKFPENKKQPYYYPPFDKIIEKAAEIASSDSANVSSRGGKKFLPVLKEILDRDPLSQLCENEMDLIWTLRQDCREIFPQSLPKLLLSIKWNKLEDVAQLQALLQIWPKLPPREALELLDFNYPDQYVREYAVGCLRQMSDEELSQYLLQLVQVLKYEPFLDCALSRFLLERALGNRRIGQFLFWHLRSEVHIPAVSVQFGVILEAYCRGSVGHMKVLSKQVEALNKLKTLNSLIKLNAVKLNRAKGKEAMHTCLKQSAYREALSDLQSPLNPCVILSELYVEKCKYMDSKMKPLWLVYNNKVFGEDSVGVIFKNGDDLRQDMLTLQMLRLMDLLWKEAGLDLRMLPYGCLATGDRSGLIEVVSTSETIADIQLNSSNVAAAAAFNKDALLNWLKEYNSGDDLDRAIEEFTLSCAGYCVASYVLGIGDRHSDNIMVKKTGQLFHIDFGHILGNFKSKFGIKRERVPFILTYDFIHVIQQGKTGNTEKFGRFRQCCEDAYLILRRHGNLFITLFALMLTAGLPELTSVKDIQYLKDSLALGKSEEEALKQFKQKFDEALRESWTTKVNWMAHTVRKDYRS

One may read the inhibition as the share of the control response that was lost under treatment. In general, MRT inf refers to the average time that molecules of a dose stay in the body. A word on the AUC(0-inf): it is the area under the concentration-time curve extrapolated to infinity. For orientation: IC50 means the concentration needed to halve the response being measured. Low readings indicate higher potency, high ones lower potency. As for `N#CCN1CCC(n2c(=O)cnc3cnc4ccc(-c5ccc(N)nc5)cc4c32)CC1`, the outcome in the data set with MCF7 [1], in the data set on T47D [9], with HeLa [11], in the data set on MCF7 [17], with SiHa and in the data set on MDA-MB-231 [21] was Active. For the same compound, the outcome with MDA-MB-231 [22] was Active. For the same compound, the inhibition result with HeLa [2], in the data set filed under Homo sapiens [6], in the data set filed under Homo sapiens [8] and in the data set listed under Homo sapiens [18] was “Active” each time. In addition, the MRT inf in [3] turned out to be 11.6 h. Further, the Activity in the data set on T47D [4] is 0.194 g; in the data set with Mus musculus [7], “Dose-dependent effect”; in the data set with MCF7 [10] it was “Dose-dependent effect”; in the data set with MDA-MB-231 [15], “Dose-dependent effect”. Moreover, the Vd in data set [5] was found to be 16.7 L/kg. For the same compound, in [12], the AUC(0-inf) was found to be 6.56 µg·h/mL. Moreover, the concentration for half-maximal inhibition (IC50) with MDA-MB-231 [13] turned out to be 0.1 µM. Also, the inhibition in [14] was 11%; in the data set listed under Mus musculus [19], 9%; in data set [20], 7%. Moreover, the TGI result in the data set with T47D [16] was “Dose-dependent effect”.
